The text below walks through data of the EternaBench riboswitch data.

The series relates to MS2 coat protein. The experiment in a line: apparent Kd, MS2 coat protein; higher = weaker binding; RNA-MaP array; FMN 200 µM where present. In short, it runs like this:
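Stalled E. coli RNA polymerase transcribed the designs on Illumina sequencing-chip clusters. SNAP-549-labelled MS2 coat protein was titrated from 0.7 or 1.5 nM, doubling to 3 µM, without and then with constant ligand, in 100 mM Tris-HCl pH 7.5, 80 mM KCl, 4 mM MgCl2, BSA, DTT, yeast tRNA and Tween-20. Per-cluster binding curves were fitted to green signal normalised to red-channel RNA signal and control-cluster median Fmax. The apparent Kd is the median of the filtered fits.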

Setting [1] is: designed as: OFF switch for flavin mononucleotide, no ligand.
Where [2] appears, read: ligand present: flavin mononucleotide, designed as: OFF switch for flavin mononucleotide.
Where [3] appears, read: designed as: ON switch for flavin mononucleotide, no ligand.
[4] abbreviates: ligand present: flavin mononucleotide, designed as: ON switch for flavin mononucleotide.

With “CCAUGGCAUGUAGGAUAUAUCUGACAAAGUCAGAUAGAAGGACAUGAGGAUCACCCAUGUAAACCGAAAGGAACAUAGCCAUGG”, the “apparent Kd” value runs as follows: under setting [1], 0.00636 µM; under setting [2], 0.00696 µM.
The matching figures for “CUAUUAUUGAUCCAUUUUUUCAACAUGAGGAUCACCCAUGUGCAGGAUAUCGUGAUUAUUAUCAACGAGAAGGGCAGAUUCACG”: 0.0593 µM and 0.178 µM.
As for “AAACAGGGAGGAUAUACAUAGAUCCUCUAACCUAAUUGGUCACAUGAGGAUCACCCAUGUAGAAGGCCCUUAGG”, the “apparent Kd” value under setting [2] came out at 0.0114 µM.
Take “GGUGGACAUGAGGAUCACCCAUGUGAGGAUAUCGGCUGGCUAGCGGCGGACGGCUUCUCGAGAAGGCGCAUUGU”: the “apparent Kd” value is, setting by setting: under setting [1], 0.0578 µM; under setting [2], 0.0571 µM.
For “CGAUAGGACAGAGGAUAUACACAUGAGGAUCACCCAUGUGAUUACAAUUCUUAAGAUUCAAACAUGUAGAAGGCUGUCCUAUCG”, in that order: 0.00925 µM and 0.0174 µM.
As to “AGAUGUGAACAUGAGGAUCACCCAUGUGACUAGGUAUAUUUCAGAAGGCAUUUAUAGAGAUUAUAUGAGGAUAUGAAGUUUUAA”, the “apparent Kd” value under setting [3] was determined as 0.0126 µM and the “apparent Kd” value under setting [4] is 0.00659 µM.
Consider “CGGCAAAGGAAGGAUAUGCUAGACGAAAGUCUAGCAGAAGGUCCUACAUGAGGAUCACCCAUGUGUCCUAGCCG”, for which the “apparent Kd” value reads like this: under setting [1], 0.0454 µM; under setting [2], 0.0551 µM.
For “GCCAUCGCAUGAGGAUAUAAUCGGGUUUCCCGUUUAGAAGGCAUGUCAUAAGACAUGAGGAUCACCCAUGUAGUUAAGAUGGCA”, the “apparent Kd” value under setting [3] was 0.471 µM and the “apparent Kd” value under setting [4] worked out at 0.027 µM.
As for “AACAGCUCGUCAGGAUAUAUUAUCUUUUUAUGUAUUUAUGUACAUGAGGAUCACCCAUGUUGUUUGUAGAAGGGACGAGCUGAA”, the “apparent Kd” value runs as follows: under setting [1], 0.0304 µM; under setting [2], 0.0265 µM.
For “UGUCGGAGCAGAGGAUAUUACAUGAGGAUCACCCAUGUAUGAACCAAUGGCUGGAAACAGCAAUGUAAGAAGGCUGCUCCGACA”, in that order: 0.00969 µM and 0.0645 µM.
Consider “CUAUAGAUAUCAGGAUAUCUAUUUCCAACAUGAGGAUCACCCAUGUUGAGGAUCACCCAUGUAAAGGAGAAGGGAUAUCUAUAG”, for which the “apparent Kd” value under setting [3] came to 0.0691 µM and the “apparent Kd” value under setting [4] turned out to be 0.0164 µM.
With “CUUUCGUGAGGAUAUGAGGCUUCGAUCGUGAGAUCGAGGCUACAGAAGGCACAUGAGGAUCACCCAUGUUCCUC”, the “apparent Kd” value under setting [1] came out at 0.0309 µM and the “apparent Kd” value under setting [2] was 0.392 µM.
For “GUCACACACCGCUCCGUGUCUGACAUGAGGAUCACCCAUGUGAGAAGGUAGCGUCGCAGUAACGUUAAGGAUAUCACGUACAGA”, in that order: 0.00704 µM and 0.0074 µM.
Take “UCAGUAGAGUCAGGAUAUACCGAAAAGAAUCCUCACAUGAGGAUCACCCAUGUAGAAGGGACUCUACUGUAAGUCGGAAACGAC”: the “apparent Kd” value is, setting by setting: under setting [1], 0.0918 µM; under setting [2], 0.868 µM.
Consider “CCCGGGCCUGUGAGGAUAUCGGGCCCGAAAGGGUUUGAGAAGGCACAUGAGGAUCACCCAUGUAAGGGUUUGGG”, for which the “apparent Kd” value is, setting by setting: under setting [1], 0.0338 µM; under setting [2], 0.0247 µM.
The matching figures for “CGAUAUACGACGGACGGAAACGUACAUGAGGAUCACCCAUGUAGAAGGCGAUCCGCAACGCGGAUUGAGGAUAUAUAGUAUACA”: 0.0207 µM and 0.0146 µM.
Regarding “GGUUGACGACAAUUACAUGAGGAUCACCCAUGUUUUGGGAUGCAGGAUAUGUGGUAUAUUAAUUAACAGAAGGGCAAUAAUUUU”, the “apparent Kd” value by setting is: under setting [3], 0.0373 µM; under setting [4], 0.0393 µM.
In the case of “GCACUGGAUGUAGGAUAUCAGGACGAUAAGUCCUGAGAAGGACAUGAGGAUCACCCAUGUCCUAAAACCAGUGCAUAUAAUAUA”, the “apparent Kd” value turned out to be 0.0144 µM under setting [1] and 0.0167 µM under setting [2].
“AAAAAACAUGAGGAUCACCCAUGUCGAAAGACAUGAGGAUAUGUACAGACUUCGGUCUGUACAGAAGGCAUGUCUU”: the “apparent Kd” value reads like this: under setting [3], 0.0373 µM; under setting [4], 0.0152 µM.
As to “CGAUAUAUGAAGGGCGAACACGCACAUGAGGAUCACCCAUGUAGAAGGCGAUCCGCAACGCGGAUCGAGGAUAUAUAGUAUACA”, the “apparent Kd” value is, setting by setting: under setting [1], 0.0356 µM; under setting [2], 0.0424 µM.
Turning to “GGGUACAUCGGAGGAUAUCAUGUAAAUACAUGAGGAUCACCCAUGUCGAUGGAGGCAUCGGAGAUUGAGAAGGCCGAUGUACCG”, the “apparent Kd” value stood at 0.566 µM under setting [3] and 0.0176 µM under setting [4].
In the case of “CACGUCCACACAGGAUAUGCUGGACUUUGUCCAGCAGAAGGGUGAAAACAUGAGGAUCACCCAUGUAGGACGUGUAUAUUUAAU”, the “apparent Kd” value reads like this: under setting [3], 0.488 µM; under setting [4], 0.043 µM.
The matching figures for “GACCCAAAUGAGAAGGUGUGUAUAAAUUAUAUACAAGGAUAUCGGUCGAGCGUGUUGACAUGAGGAUCACCCAUGUUGUGGGUU”: 0.0571 µM and 0.0257 µM.
With “AAGUAACAUGAGGAUCACCCAUGUGAGGAUAUGAUUUAAGUUGUAAAAGUAAUAAAGGUCAGAAGGUAUGUGAA”, the “apparent Kd” value was 0.0621 µM under setting [1] and 0.0611 µM under setting [2].
For “CCCGGUCGAGCAGGAUAUAGACCGCGUGCAUUUCCCUCAGAUUGAGACAUGAGGAUCACCCAUGUCUAGAAGGGUUCACCGAAA”, in that order: 0.00583 µM and 0.00693 µM.
For “UUAAGUCAUGUAGGAUAUCCGAGGCGAAGCGUUGGAGAAGGACAUGAGGAUCACCCAUGUUCUAGCGUCUGAGUACAGAUGCAA”, in that order: 0.0227 µM and 0.0337 µM.
For “UUAUUUUUACAGAAGGUUUAAUAAUAUAUAUGAGAAGGAUAUGUAACAUGAGGAUCACCCAUGUUUCAUCUAUAUGAGGAUCAU”, in that order: 0.00669 µM and 0.00632 µM.
In the case of “CAGGUAGCUACAGGAUAUACACAGCUCAGUAAACUGAGCAAAAGAUCUACAUGAGGAUCACCCAUGUAGAAGGGUAGCUGCCUG”, the “apparent Kd” value amounted to 0.0171 µM under setting [1] and 0.0182 µM under setting [2].
For “ACACUCUAUGCAGGAUAUCGAGCCUGGGCCUUGUUUUUUGUAAACAUGAGGAUCACCCAUGUCUUCGAGAAGGGCAUAACACCG”, in that order: 0.372 µM and 0.136 µM.
Regarding “UGGUACUAGGGAGGAUAUGGGAAGAUACAUGAGGAUCACCCAUGUUUAAGAAUGCCGAGAGGCAACUAGAAGGCCCUAGUAACU”, the “apparent Kd” value reads like this: under setting [3], 0.461 µM; under setting [4], 0.0202 µM.
Take “AGCUCGCGAAGAGGAUAUACAGCGGCGACCUAUCAUGAUGAGCGGGUUACAUGAGGAUCACCCAUGUAGAAGGCUUCCCGACUC”: the “apparent Kd” value under setting [1] was 0.0179 µM and the “apparent Kd” value under setting [2] is 0.0522 µM.
Regarding “GUCACUAGAGGAUAUACAAUGGUAUAUGAUCCUAGAGACAAACAUGAGGAUCACCCAUGUAGAAGGCUAGUAUU”, the “apparent Kd” value by setting is: under setting [1], 0.155 µM; under setting [2], 0.0374 µM.
As to “CAACUGAGCGUAAAUUACCUGAACAUGAGGAUCACCCAUGUGGAGGAUAUUGACUUAGCAAAACUCGAGAAGGCCACUGGGUAG”, the “apparent Kd” value came out at 0.0446 µM under setting [1] and 0.0185 µM under setting [2].
As for “GAAUGAAAGCAGAAGGCCGCACAUGAGGAUCACCCAUGUGAAAACAGAUGGAGGAUAUGCGAACGUUCGCUUUGAAAAGUAAAG”, the “apparent Kd” value runs as follows: under setting [3], 0.0135 µM; under setting [4], 0.00635 µM.
For “GGUUAAUAUCGAGGAUAUGUCUAGACACAUGAGGAUCACCCAUGUAUGUGUAUAGAAGGCGAUAUUAACAGCAUGUUACAUGCC”, in that order: 0.0381 µM and 0.0168 µM.
For the sequence “CGCUAGUCAGGAUAUACGAACAUGUCAAAAGACGUGAAGGGACAUGAGGAUCACCCAUGUAGAAGGGACUAGCG”, the “apparent Kd” value under setting [1] was 0.0367 µM and the “apparent Kd” value under setting [2] worked out at 0.206 µM.
The matching figures for “ACGUGUUAUACAGGAUAUGUAUAGGUAUAAUCAUACAGUUAUUAAUUAAUGACAGAAGGGUAAACAUGAGGAUCACCCAUGUCA”: 0.511 µM and 0.248 µM.
For “UAGUACUAGGGAGGAUAUGGGAAGAUACAUGAGGAUCACCCAUGUUUAAGAAUGCCGAGAGGCAACUAGAAGGCCCUAGUACCU”, the “apparent Kd” value is, setting by setting: under setting [3], 0.463 µM; under setting [4], 0.0192 µM.
In the case of “CGUGUCAUCGAGAAGGCCUCAACAUGAGGAUCACCCAUGUUGUAAUAUGGGAGGAUAUCGAUGAUACAGCUACGUUUCGUAGCA”, the “apparent Kd” value is 0.0211 µM under setting [3] and 0.00603 µM under setting [4].
Take “GGUCAGCUAGGAUAUACAUGAGGAUCACCCAUGUACUGACCCAUGCGGGAGUCCGCAUGUAGAAGGAGCAAAAU”: the “apparent Kd” value runs as follows: under setting [1], 0.0209 µM; under setting [2], 0.0226 µM.
“AGUGUCAUCGAGAAGGCCUCAACAUGAGGAUCACCCAUGUUGCAAAAUGGGAGGAUAUCGCGCGUUCAAAAACGUUUCGUAGCA”: the “apparent Kd” value was determined as 0.0423 µM under setting [3] and 0.0176 µM under setting [4].
“CCAUUCAGAGGAUAUGCGCAUAGAUAAGACUUUUUUUCUUAACAUGAGGAUCACCCAUGUAGAAGGCUGUACCC”: the “apparent Kd” value is 0.0216 µM under setting [1] and 0.0194 µM under setting [2].
Consider “UAUUGAUAAUAUUUUCACAUGAGGAUCACCCAUGUCGCUCGACAGGAUAUAUUUUAUUUGUUUAAGUAGAAGGGUCGCAGAUUU”, for which the “apparent Kd” value by setting is: under setting [3], 0.143 µM; under setting [4], 0.109 µM.
In the case of “AACGACGGAGGAUAUACACCCUGGGACUCAUCAUCCCUUAGACAUGAGGAUCACCCAUGUAGAAGGCCGGACAC”, the “apparent Kd” value is 0.0349 µM under setting [1] and 0.154 µM under setting [2].
With “AUCCGGGCUAACAUGAGGAUCACCCAUGUGUUAUACUUAAUAUAGGAUAUGUUUAUACUUUUUGGGCAGAAGGAUGGCCCGGAU”, the “apparent Kd” value was 0.0831 µM under setting [3] and 0.0688 µM under setting [4].
For “AAAAAUAGAGGAUAUACAUGAAAAAAAAAAAAAAAAAAAAAACAUGAGGAUCACCCAUGUAGAAGGCUAAAAAA”, the “apparent Kd” value is, setting by setting: under setting [1], 0.0453 µM; under setting [2], 0.0303 µM.
The matching figures for “CCUCUACAUGAGGAUCACCCAUGUGAGGAUAUCUCGGAGCAGCCACUUAAGGCGCUCCAGAGAAGGCACGUGUA”: 0.0196 µM and 0.0288 µM.
As for “CCCGGGUUUGUGAGGAUAUUGGGCCCGAAAGGGCCCGAGAAGGCACAUGAGGAUCACCCAUGUAAGGGCCCGGG”, the “apparent Kd” value reads like this: under setting [1], 0.0258 µM; under setting [2], 0.0264 µM.
